Assays:
[1] = Plasma concentration in rat at 5 mg/kg, po at 30 mins; assay type: ADME, organism-based; set-up: dose 5 mg/kg, route oral
Procedure, shortened: (§1)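 Rats received 5 mg/kg orally in 90% PEG 400/10% EtOH. The parent tetrazole concentration in plasma was measured at 30 and 120 min after dosing. Each value is the average of two rats.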

[2] = Plasma concentration in rat at 5 mg/kg, po at 120 mins; assay type: ADME, organism-based; set-up: dose 5 mg/kg, route oral; procedure, shortened: as §1
[3] = system: Human immunodeficiency virus 1; test: Antiviral activity against HIV1 JRFL pseudotyped virions infected in HeLa CD4 CCR5 cells after 48 hrs by luciferase assay; assay type: functional, organism-based; conditions: Human immunodeficiency virus 1, JRFL, HeLa-CD4/CCR5, 48 h
Procedure, shortened: (§2)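 EC50s came from a single-cycle infectivity assay with HIV JRFL pseudotyped virus. CC50s were determined by the method described in an earlier report. Values are means of two or more experiments.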

[4] = Permeability across human Caco2 cells assessed as drug recovery at pH 6.5; assay type: ADME, cell-based; conditions: caco-2, pH 6.5, read-out: Drug recovery
[5] = Cytotoxicity against human HeLa cells by XTT assay; assay type: cell-based; procedure, shortened: as §2
Liver microsomes = test: Prodrug conversion in human liver microsomes assessed as formation of 1-(4-benzoylpiperazin-1-yl)-2-(4-fluoro-7-(2H-tetrazol-5-yl)-1H-indol-3-yl)ethane-1,2-dione in absence of NADPH after 5 mins; assay type: ADME, Microsome
[6] = Oral bioavailability in rat at 5 mg/kg; assay type: ADME, organism-based; conditions: in vivo
Procedure, shortened: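 Rat pharmacokinetics used 90% PEG 400/10% EtOH as vehicle. The IV dose was 1 mg/kg and the oral dose 5 mg/kg.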

[7] = Half life in human liver microsomes assessed in presence of NADPH; assay type: ADME, Microsome
Caco-2 = test: Permeability across human Caco2 cells at pH 6.5; assay type: ADME, cell-based; conditions: caco-2, pH 6.5

| SMILES | concentration at 0.5 h [1] | concentration at 2 h [2] | EC50 [3] | recovery [4] | CC50 [5] | Drug metabolism (Liver microsomes) | bioavailability [6] | half-life [7] | permeability (Caco-2) |
| --- | --- | --- | --- | --- | --- | --- | --- | --- | --- |
| O=C(C(=O)N1CCN(C(=O)c2ccccc2)CC1)c1c[nH]c2c(-c3nn[nH]n3)ccc(F)c12 | 19 ng/mL | 25 ng/mL | 34 nM |  |  |  |  |  |  |
| CC(=O)OCn1nnc(-c2ccc(F)c3c(C(=O)C(=O)N4CCN(C(=O)c5ccccc5)CC4)c[nH]c23)n1 | 261 ng/mL | 378 ng/mL | 60 nM | < 70% | 36000 nM | Active |  |  |  |
| O=C(O)c1c(Cc2ccc(-c3ccccc3-c3nn[nH]n3)cc2)c(C2CC2)nc2ccccc12 |  |  |  |  |  |  | 11% |  |  |
| CC(C)C(OC(=O)C(C)(C)C)n1nnc(-c2ccccc2-c2ccc(Cc3c(C4CC4)nc4ccccc4c3C(=O)O)cc2)n1 (configuration not stated) |  |  |  |  |  |  | 39% |  |  |
| Cn1nnc(-c2ccc(F)c3c(C(=O)C(=O)N4CCN(C(=O)c5ccccc5)CC4)c[nH]c23)n1 | 72 ng/mL | 207 ng/mL | 20 nM |  | > 300000 nM |  |  | 12 min |  |
| CC(C)(C)C(=O)OCn1nnc(-c2ccc(F)c3c(C(=O)C(=O)N4CCN(C(=O)c5ccccc5)CC4)c[nH]c23)n1 | 60 ng/mL | 13 ng/mL | 190 nM |  | 228000 nM | Active |  |  | ND(Insoluble) |
